The structures appear in SMILES notation. pIC50: −log10 of the molar value.

Holding throughout (type): functional, cell-based
Assay [1] in a line: Cytotoxicity against human CNE2 cells assessed as total cell protein after 48 hrs by SRB assay. The settings on record: CNE-2, 48 h. In a few lines: (§1)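 Cells kept in RPMI-1640 with 2 mM glutamine, 10% FBS, penicillin/streptomycin, 37 °C, 5% CO2. Seeded 5000 cells/well, grown 24 h, then serial dilutions from 10 mM DMSO stocks added in medium (final DMSO 0.5%), triplicate, 48 h. TCA fixation at 4 °C for 1 h, 0.4% SRB stain, dye solubilized in 10 mM Tris pH 10.4, OD 515 nm. IC50 by nonlinear regression of % control viability vs log concentration; experiments repeated at least twice.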
A general note: In SRB staining, fixed cells bind dye roughly in proportion to their protein.

Assay [2] deals with HepG2. Nature of the assay: Cytotoxicity against human HepG2 cells assessed as total cell protein after 48 hrs by SRB assay. The settings on record: HepG2, 48 h. In a few lines: as §1
In assay [3] the test system is A549. In words: Cytotoxicity against human A549 cells assessed as total cell protein after 48 hrs by SRB assay. The note with it: A549, 48 h. In a few lines: as §1
For assay [4], the system named is SW480. In words: Cytotoxicity against human SW480 cells assessed as total cell protein after 48 hrs by SRB assay. The settings on record: SW480, 48 h. The procedure, abridged:
as §1

The test system of assay [5] is MCF7. In words: Cytotoxicity against human MCF7 cells assessed as total cell protein after 48 hrs by SRB assay. The settings on record: MCF7, 48 h. The procedure, abridged: as §1

In the case of `COc1cc(/C=C/C(=O)c2cccc(-c3cccc(F)c3)c2)ccc1O`, the pIC50 was 5.24 in assay [1]; 5.17 in assay [2]; 5.00 in assay [3]; 5.17 in assay [4]; 4.85 in assay [5].

Take `O=C(/C=C/c1ccc(Cl)cc1)c1cccc(-c2cccc(F)c2)c1`: the pIC50 in assay [1] is 5.04; in assay [2], 4.98; in assay [3] it was 4.81; in assay [4] it was 4.77; in assay [5] it was 4.74.

With `O=C(/C=C/c1cccc(Br)c1)c1cccc(-c2cccc(F)c2)c1`, the pIC50 was 5.18 in assay [1]; 5.16 in assay [2]; 5.04 in assay [3]; 5.06 in assay [4]; 4.90 in assay [5].

`COc1ccccc1/C=C/C(=O)c1cccc(-c2cccc(F)c2)c1`: the pIC50 was 4.98 in assay [1]; 4.81 in assay [2]; 4.81 in assay [3]; 4.78 in assay [4]; 4.72 in assay [5].

For `COc1ccc(/C=C/C(=O)c2cccc(-c3cccc(F)c3)c2)cc1`, the pIC50 in assay [1] was 6.13; in assay [2] it was 5.76; in assay [3], 5.61; in assay [4], 5.35; in assay [5], 5.51.

`COc1ccc(/C=C/C(=O)c2cccc(-c3cccc(F)c3)c2)cc1OC`: the pIC50 in assay [1] was 6.11; in assay [2], 5.93; in assay [3] it was 5.71; in assay [4] it was 5.53; in assay [5] it was 5.34.

As to `COc1cccc(/C=C/C(=O)c2cccc(-c3cccc(F)c3)c2)c1OC`, the pIC50 is 5.00 in assay [1]; 5.04 in assay [2]; 5.05 in assay [3]; 4.87 in assay [4]; 4.93 in assay [5].

With `O=C(/C=C/c1ccccc1Br)c1cccc(-c2cccc(F)c2)c1`, the pIC50 in assay [1] was 5.05; in assay [2], 4.89; in assay [3], 4.91; in assay [4] it was 4.83; in assay [5], 4.70.

Take `O=C(/C=C/c1ccc(Br)cc1)c1cccc(-c2cccc(F)c2)c1`: the negative logarithm of the IC50 (pIC50) in assay [1] was 4.98; in assay [2] it was 5.00; in assay [3], 4.70; in assay [4], 4.74; in assay [5] it was 4.74.

Take `O=C(/C=C/c1cccc(-c2ccc(F)cc2)c1)c1ccc(F)cc1`: the pIC50 in assay [1] is 5.13; in assay [2], 4.91; in assay [3], 4.91; in assay [4], 4.87; in assay [5] it was 4.85.

With `O=C(/C=C/c1cccc(-c2ccc(F)cc2)c1)c1ccc(O)cc1`, the pIC50 in assay [1] was 5.26; in assay [2] it was 5.29; in assay [3], 5.08; in assay [4], 4.92; in assay [5] it was 4.97.

`COc1ccc(/C=C/C(=O)c2ccc(N)c(-c3ccc(F)cc3)c2)cc1`: the pIC50 in assay [1] is 5.80; in assay [2] it was 5.43; in assay [3] it was 5.37; in assay [4], 5.14; in assay [5] it was 5.12.

Turning to `COc1ccc(/C=C/C(=O)c2ccc(NC(C)=O)c(-c3ccc(F)cc3)c2)cc1OC`, the pIC50 in assay [1] is 5.56; in assay [2], 5.25; in assay [3], 5.13; in assay [4] it was 5.27; in assay [5], 4.82.

As for `COc1ccc(/C=C/C(=O)c2ccc(N)c(-c3ccc(F)cc3)c2)cc1OC`, the pIC50 in assay [1] is 5.45; in assay [2] it was 5.42; in assay [3] it was 5.06; in assay [4], 5.18; in assay [5], 4.83.

Turning to `COc1ccc(/C=C/C(=O)c2ccc(N)c(-c3ccc(F)cc3)c2)c(OC)c1`, the pIC50 in assay [1] is 5.20; in assay [2], 5.11; in assay [3] it was 4.84; in assay [4], 4.91; in assay [5], 4.97.

As to `COc1ccc(OC)c(/C=C/C(=O)c2ccc(N)c(-c3ccc(F)cc3)c2)c1`, the negative-log IC50 (pIC50) in assay [1] is 5.17; in assay [2], 5.40; in assay [3], 5.15; in assay [4], 5.11; in assay [5] it was 5.05.

Consider `COc1cccc(/C=C/C(=O)c2ccc(N)c(-c3ccc(F)cc3)c2)c1OC`, for which the pIC50 was 4.95 in assay [1]; 5.13 in assay [2]; 4.87 in assay [3]; 4.90 in assay [4]; 4.88 in assay [5].

For `COc1cc(/C=C/C(=O)c2ccc(N)c(-c3ccc(F)cc3)c2)ccc1O`, the pIC50 in assay [1] was 5.24; in assay [2], 5.37; in assay [3], 4.91; in assay [4], 5.08; in assay [5] it was 4.98.

`COc1cc(/C=C/C(=O)c2ccc(N)c(-c3ccc(F)cc3)c2)cc(OC)c1OC`: the pIC50 in assay [1] is 5.34; in assay [2], 5.38; in assay [3], 5.22; in assay [4], 5.21; in assay [5], 5.04.

For `Nc1ccc(C(=O)/C=C/c2ccc(O)c(F)c2)cc1-c1ccc(F)cc1`, the pIC50 in assay [1] is 4.74; in assay [2] it was 4.93; in assay [3], 4.61; in assay [4] it was 4.50; in assay [5], 4.74.

`COc1cc(/C=C/C(=O)c2ccc(N)c(-c3ccc(F)cc3)c2)cc(Br)c1O`: the pIC50 in assay [1] was 4.59; in assay [2], 5.33; in assay [3], less than 4.30; in assay [4] it was 4.64; in assay [5], 4.39.

With `COc1ccc(/C=C/C(=O)c2ccc(N)c(-c3ccc(F)cc3)c2)cc1O`, the pIC50 in assay [3] was 6.03.

Consider `COc1ccc(-c2cc(C(=O)/C=C/c3ccc(F)cc3)ccc2N)cc1OC`, for which the pIC50 in assay [1] was 5.10; in assay [2], 5.05; in assay [3], 4.74; in assay [4], 4.83; in assay [5], 4.71.

Regarding `COc1ccc(/C=C/C(=O)c2ccc(N)c(-c3ccc(OC)c(OC)c3)c2)c(OC)c1`, the pIC50 in assay [1] was 5.08; in assay [2], 5.67; in assay [3], 5.66; in assay [4], 5.03; in assay [5] it was 5.19.

Turning to `COc1ccc(OC)c(/C=C/C(=O)c2ccc(N)c(-c3ccc(OC)c(OC)c3)c2)c1`, the pIC50 in assay [1] was 5.18; in assay [2], 5.68; in assay [3] it was 5.21; in assay [4], 5.19; in assay [5], 5.20.

Consider `COc1ccc(-c2cc(C(=O)/C=C/c3cccc(OC)c3OC)ccc2N)cc1OC`, for which the pIC50 in assay [1] was 5.18; in assay [2], 5.27; in assay [3] it was 5.18; in assay [4], 5.08; in assay [5], 4.99.

Regarding `COc1ccc(-c2cc(C(=O)/C=C/c3cc(OC)c(OC)c(OC)c3)ccc2N)cc1OC`, the pIC50 in assay [1] is 5.36; in assay [2], 5.57; in assay [3], 5.34; in assay [4] it was 5.25; in assay [5], 5.18.

Consider `COc1ccc(/C=C/C(=O)c2cccc(Br)c2)cc1`, for which, in assay [3], the pIC50 is 4.47.

As for `COc1ccc(/C=C/C(=O)c2cccc(Br)c2)cc1OC`, the pIC50 in assay [3] is 5.03.

Consider `COc1ccc(/C=C/C(=O)c2cccc(Br)c2)cc1O`, for which, in assay [3], the pIC50 was 5.23.

With `COc1ccc(/C=C/C(=O)c2cccc(-c3ccc(F)cc3)c2)cc1`, the pIC50 in assay [1] was 5.26; in assay [2], 5.25; in assay [3], 4.95; in assay [4], 5.08; in assay [5] it was 4.79.

On to `COc1ccc(/C=C/C(=O)c2cccc(-c3ccc(F)cc3)c2)cc1OC`, for which the pIC50 in assay [1] was 5.26; in assay [2] it was 5.27; in assay [3], 4.93; in assay [4], 5.19; in assay [5], 4.94.

Consider `COc1ccc(/C=C/C(=O)c2cccc(-c3cccc(F)c3)c2)cc1O`, for which, in assay [3], the pIC50 was 6.30.

Take `COc1ccc(/C=C/C(=O)c2cccc(-c3ccc(F)nc3)c2)cc1O`: the pIC50 in assay [3] is 5.69.

A word on the pIC50: it is the IC50 on a negative log10 scale, so that one unit is a factor of ten.
